Data set [1] concerns HepG2. Briefly: Decrease in CYP7A1 gene expression in human HepG2 cells at 1 uM after 18 hrs by RT-PCR. The format is functional, cell-based. The procedure, abridged: (§1)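 HepG2 seeded 3 × 10^5 cells/well in M199 with 10% FBS, penicillin/streptomycin and 25 mM HEPES. After 24 h, medium was replaced with ligand-containing medium for 18 h. Total RNA was isolated and analysed by SYBR green real-time QPCR (12.5 ng cDNA, 150 nM primers). Values were derived by ΔΔCt against cyclophilin, as fold over vehicle; N = 3.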

The test system of data set [2] is Huh-7. Briefly: Activation of SHP gene expression in human Huh7 cells at 1 uM after 18 hrs by RT-PCR. The format is functional, cell-based. The method in brief: (§2)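 Huh7 seeded 2 × 10^5 cells/well in high-glucose DMEM with 10% FBS. Next day, ligands were added in low-glucose DMEM with 5% charcoal-stripped FBS for 18 h. RNA was read by SYBR green real-time QPCR, ΔΔCt normalised to cyclophilin, and expressed as fold over vehicle; N = 3.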

Data set [3] has as its system Huh-7. As to the kind of experiment: Activation of BSEP gene expression in human Huh7 cells at 1 uM after 18 hrs by RT-PCR. The format is functional, cell-based. The method in brief:
as §2

The test system of data set [4] is HepG2. Briefly: Activation of BSEP gene expression in human HepG2 cells at 1 uM after 18 hrs by RT-PCR. The format is functional, cell-based. The procedure, abridged:
as §1

For data set [5], the system named is Caco-2. Briefly: Activation of IBABP gene expression in human Caco-2 cells at 1 uM after 6 days by RT-PCR. The format is functional, cell-based. The procedure, abridged: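 Caco-2 grown in high-glucose DMEM with 15% heat-inactivated FBS, medium changed every 3 days. Treated 23 days postconfluence for 6 days in medium with 15% charcoal-stripped heat-inactivated FBS. RNA was read by SYBR green real-time QPCR, ΔΔCt normalised to cyclophilin, and expressed relative to vehicle; N = 2.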

The subject of data set [6] is Huh-7. As to the kind of experiment: Activation of SHP gene expression in human Huh7 cells at 20 uM after 18 hrs by RT-PCR. The format is functional, cell-based. The procedure, abridged:
(§3)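 Huh7 cells seeded 2 × 10^5/well in high-glucose DMEM/10% FBS; next day ligands added in low-glucose DMEM with 5% charcoal-stripped FBS, 18 h. RNA harvested, SYBR green real-time QPCR, ΔΔCt normalized to cyclophilin, fold vs vehicle; N = 3, mean ± SD.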

Data set [7] relates to HepG2. Briefly: Activation of SHP gene expression in human HepG2 cells at 25 uM after 18 hrs by RT-PCR. It counts as functional, cell-based. The procedure, abridged:
(§4)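 HepG2 cells seeded 3 × 10^5/well in M199 with 10% FBS and 25 mM HEPES; after 24 h, medium replaced with ligand-containing medium, 18 h. Total RNA isolated; real-time QPCR with SYBR green (12.5 ng cDNA, 150 nM primers); ΔΔCt method normalized to cyclophilin, fold change vs vehicle-treated cells; N = 3, mean ± SD.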

Data set [8] relates to HepG2. Briefly: Decrease in CYP7A1 gene expression in human HepG2 cells at 25 uM after 18 hrs by RT-PCR. It counts as functional, cell-based. The procedure, abridged:
as §4

Data set [9] has as its target T1, Nuclear receptor subfamily 1 group I member 2 (Homo sapiens, UniProt O75469).
T1 sequence (O75469 whole entry): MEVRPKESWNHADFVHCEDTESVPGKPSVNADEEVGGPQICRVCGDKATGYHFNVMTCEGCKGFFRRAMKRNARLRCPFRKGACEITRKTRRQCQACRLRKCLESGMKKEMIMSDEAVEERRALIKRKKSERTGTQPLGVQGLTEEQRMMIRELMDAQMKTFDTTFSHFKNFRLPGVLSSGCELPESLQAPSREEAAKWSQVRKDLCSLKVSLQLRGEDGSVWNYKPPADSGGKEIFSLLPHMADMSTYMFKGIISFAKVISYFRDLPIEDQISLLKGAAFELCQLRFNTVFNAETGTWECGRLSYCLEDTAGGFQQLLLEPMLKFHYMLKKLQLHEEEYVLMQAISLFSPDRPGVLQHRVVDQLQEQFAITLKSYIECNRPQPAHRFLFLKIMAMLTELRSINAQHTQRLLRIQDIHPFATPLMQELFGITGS
Briefly: Activation of human PXR expressed in HEK293 cells at 50 uM by GAL4 activation assay relative to control. As to conditions: hek293, 50 µM. It counts as cell-based. The procedure, abridged: (§5)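 HEK293 cells in DMEM/10% super-stripped FBS, 4.0 × 10^4/well, calcium-phosphate transfected with UAS-luciferase (50 ng), GAL4-hFXR or GAL4-hPXR LBD fusion (15 ng), β-galactosidase (10 ng); ligands (5, 20, 50 µM) added 6-8 h later in delipidated medium, harvested 14-16 h later. Luciferase normalized to β-gal, fold over ethanol vehicle; triplicates.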

In data set [10] the target is T1, Nuclear receptor subfamily 1 group I member 2. Briefly: Activation of human PXR expressed in HEK293 cells at 20 uM by GAL4 activation assay relative to control. It counts as cell-based. As to conditions: hek293, 20 µM. The procedure, abridged:
as §5

Data set [11] concerns Caco-2. As to the kind of experiment: Activation of IBABP gene expression in human Caco-2 cells at 25 uM after 6 days by RT-PCR. It counts as functional, cell-based. The method in brief: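 Caco-2 cells grown in high-glucose DMEM/15% heat-inactivated FBS, medium changed every 3 days; 23 days post-confluence treated with ligands in DMEM with 15% charcoal-stripped FBS for 6 days. SYBR green real-time QPCR, ΔΔCt normalized to cyclophilin, fold vs vehicle; N = 2.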

Data set [12] relates to HepG2. Briefly: Activation of BSEP gene expression in human HepG2 cells at 25 uM after 18 hrs by RT-PCR. The format is functional, cell-based. The procedure, abridged:
as §4

In data set [13] the test system is Huh-7. Briefly: Activation of BSEP gene expression in human Huh7 cells at 20 uM after 18 hrs by RT-PCR. The format is functional, cell-based. The procedure, abridged:
as §3

Data set [14] deals with HepG2. As to the kind of experiment: Activation of SHP gene expression in human HepG2 cells at 10 uM after 18 hrs by RT-PCR. It counts as functional, cell-based. The method in brief:
as §4

Data set [15] deals with T2, Bile acid receptor (Homo sapiens) (UniProt Q96RI1).
T2 sequence (whole entry): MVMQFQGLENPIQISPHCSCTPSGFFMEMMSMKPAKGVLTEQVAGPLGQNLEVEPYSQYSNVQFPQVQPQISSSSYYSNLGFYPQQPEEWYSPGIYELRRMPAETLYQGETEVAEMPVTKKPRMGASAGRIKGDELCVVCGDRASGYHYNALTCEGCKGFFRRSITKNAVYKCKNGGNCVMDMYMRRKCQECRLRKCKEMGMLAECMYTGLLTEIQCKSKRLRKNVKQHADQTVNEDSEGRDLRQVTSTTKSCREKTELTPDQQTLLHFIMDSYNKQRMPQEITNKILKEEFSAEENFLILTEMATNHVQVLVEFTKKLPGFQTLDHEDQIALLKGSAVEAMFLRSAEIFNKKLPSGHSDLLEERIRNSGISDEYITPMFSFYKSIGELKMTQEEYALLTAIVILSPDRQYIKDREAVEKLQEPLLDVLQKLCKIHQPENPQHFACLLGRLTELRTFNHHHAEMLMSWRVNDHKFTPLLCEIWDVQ
As to the kind of experiment: Activation of human FXR expressed in HEK293 cells by GAL4 activation assay. The format is cell-based. The method in brief:
as §5

Data set [16] has as its target T3, G-protein coupled bile acid receptor 1 (Homo sapiens) (UniProt Q8TDU6).
T3 sequence (whole entry): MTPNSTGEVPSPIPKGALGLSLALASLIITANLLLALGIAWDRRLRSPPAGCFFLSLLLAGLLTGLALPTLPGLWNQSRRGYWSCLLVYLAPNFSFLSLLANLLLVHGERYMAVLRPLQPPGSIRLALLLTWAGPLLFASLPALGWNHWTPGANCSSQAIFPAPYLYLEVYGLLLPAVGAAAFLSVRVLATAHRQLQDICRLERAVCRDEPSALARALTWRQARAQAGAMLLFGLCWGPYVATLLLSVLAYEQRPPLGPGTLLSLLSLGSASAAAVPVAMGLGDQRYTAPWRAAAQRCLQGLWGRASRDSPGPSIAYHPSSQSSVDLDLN
Briefly: Activation of TGR5 expressed in HEK293 cells assessed as elevation of cAMP production at 100 uM relative to control. It counts as functional, cell-based. The method in brief:
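HEK293 seeded 0.5 × 10^6 cells/well and transfected 24 h later with TGR5 vector or empty vector. After 2 days, cells were exposed 30 min at 37 °C in fresh medium with 0.2 mM IBMX. Intracellular cAMP was measured by kit after lysis and expressed over vehicle; N = 2.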
A general note: Cyclic AMP is a second messenger, typically raised through Gs and lowered through Gi signalling.

Data set [17] addresses T2, Bile acid receptor (Homo sapiens). Briefly: Activation of human FXR at 50 uM by FXRE TK-luciferase reporter gene assay relative to control. The procedure, abridged: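 HEK293 cells calcium-phosphate cotransfected with full-length hFXR and hRXRα (15 ng each) plus FXREx3-TK-luc reporter (three copies of mouse IBABP IR-1) and β-galactosidase; bile acids 50 µM added in delipidated medium 6-8 h later, harvested 14-16 h later; luciferase normalized to β-gal; N = 3.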
(A reporter such as luciferase makes a cellular process visible.)

Activity calls are given as the source filed them. The rule behind the calls is not given here.

Regarding `CC(C)c1onc(-c2c(Cl)cccc2Cl)c1COc1ccc(/C=C/c2cccc(C(=O)O)c2)c(Cl)c1`, the result in the data set on HepG2 [1], in the data set with Huh-7 [2], in the data set on Huh-7 [3], with HepG2 [4] and with Caco-2 [5] was Active.
For the compound `C[C@H](CCC(=O)O)[C@H]1CC[C@H]2[C@@H]3[C@H](O)C[C@@H]4C[C@H](O)CC[C@]4(C)[C@H]3CC[C@]12C` [CHENODIOL], the result in the data set with Huh-7 [6], with HepG2 [7], in the data set with HepG2 [8], with Caco-2 [11], in the data set on HepG2 [12] and with Huh-7 [13] was Active. Besides, the outcome in [9] and in data set [10] was Active.
In the case of `C[C@H](CCC(=O)O)[C@H]1CC[C@H]2[C@@H]3[C@@H](O)C[C@@H]4C[C@H](O)CC[C@]4(C)[C@H]3CC[C@]12C`, in the data set on HepG2 [8], the outcome was Active. In addition, the outcome in the data set with Caco-2 [11] was inactive.
Turning to `C[C@@H](CCC(=O)O)[C@@H]1CC[C@H]2[C@@H]3CC[C@H]4C[C@@H](O)CC[C@@]4(C)[C@H]3CC[C@]21C`, the result with Huh-7 [6], in the data set with HepG2 [14] and in the data set with Huh-7 [13] was Active. Besides, the Activity entry in [15] was “Dose-dependent effect”; in data set [9], “Active”; in [10] it was “Active”. Besides, the outcome with Caco-2 [11] was inactive.
Regarding `C=C[C@@]1(C)CC(=O)[C@]2(O)[C@@]3(C)[C@@H](O)CCC(C)(C)[C@@H]3[C@H](O)[C@H](OC(C)=O)[C@@]2(C)O1`, the Fold change in [16] amounted to 16.5.
As for `C[C@H](CCC(=O)O)[C@H]1CC[C@H]2[C@@H]3CC[C@@H]4C[C@H](O)CC[C@]4(C)[C@H]3CC[C@]12C` [LITHOCHOLIC ACID], the outcome (with Huh-7 [6]; in [17]; in the data set with Huh-7 [13]) was Active. The Activity result in data set [15] was “Dose-dependent effect”; in data set [9] it was “Active”; in data set [10], “Active”. Further, the result in the data set with Caco-2 [11] was inactive.

Source of the values: ChEMBL document CHEMBL1138272, “Synthesis, characterization, and receptor interaction profiles of enantiomeric bile acids” (J Med Chem, 2007).
